# According to ChEMBL document CHEMBL5032512, “A Photohormone for Light-Dependent Control of PPARα in Live Cells” (J Med Chem, 2021):
# Active and inactive are the calls of the source. The calls are words filed in the database; no cut-off is given here.
# Legend:
# [1] = target: T1, Peroxisome proliferator-activated receptor delta (Homo sapiens) (UniProt Q03181); experiment: Agonist activity at Gal4-fused human PPARdelta LBD transfected in HEK293T cells assessed as maximal relative activation incubated for 14 to 16 hrs by dual-Glo luciferase assay relative to L165,041; format: cell-based; settings: time 14-16 hrs
# T1 sequence (whole entry): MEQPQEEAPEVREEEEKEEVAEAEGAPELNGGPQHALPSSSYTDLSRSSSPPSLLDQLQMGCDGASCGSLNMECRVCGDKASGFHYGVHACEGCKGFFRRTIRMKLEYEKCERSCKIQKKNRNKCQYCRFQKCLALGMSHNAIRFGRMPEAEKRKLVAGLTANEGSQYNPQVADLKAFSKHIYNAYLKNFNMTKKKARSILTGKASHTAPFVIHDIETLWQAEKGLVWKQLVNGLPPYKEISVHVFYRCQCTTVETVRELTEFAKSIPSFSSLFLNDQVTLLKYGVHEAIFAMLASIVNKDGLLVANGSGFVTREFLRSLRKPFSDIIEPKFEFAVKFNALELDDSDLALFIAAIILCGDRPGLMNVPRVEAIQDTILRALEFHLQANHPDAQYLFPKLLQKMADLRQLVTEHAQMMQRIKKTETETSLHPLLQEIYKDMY
# How it was run: (§1)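 HEK293T cells transiently transfected with pFR-Luc, pRL-SV40 and Gal4 fusion of human PPAR hinge region plus LBD. Compound added 5 h later in Opti-MEM with 0.1% DMSO, then left overnight (14−16 h). Dual-Glo firefly/Renilla luciferase read, giving RLU. Fold activation is taken against the DMSO control. Max relative activation is set against 1 μM GW7647 (α) or L165,041 (δ). EC50 from a four-parameter fit. Duplicates, ≥3 independent runs.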
# [2] = target: T2, Peroxisome proliferator-activated receptor alpha (Homo sapiens, UniProt Q07869); experiment: Agonist activity at Gal4-fused human PPARalpha LBD transfected in HEK293T cells assessed as transcriptional activation incubated for 14 to 16 hrs by dual-Glo luciferase assay; format: cell-based; how it was run: as §1
# T2 sequence (Q07869 whole entry): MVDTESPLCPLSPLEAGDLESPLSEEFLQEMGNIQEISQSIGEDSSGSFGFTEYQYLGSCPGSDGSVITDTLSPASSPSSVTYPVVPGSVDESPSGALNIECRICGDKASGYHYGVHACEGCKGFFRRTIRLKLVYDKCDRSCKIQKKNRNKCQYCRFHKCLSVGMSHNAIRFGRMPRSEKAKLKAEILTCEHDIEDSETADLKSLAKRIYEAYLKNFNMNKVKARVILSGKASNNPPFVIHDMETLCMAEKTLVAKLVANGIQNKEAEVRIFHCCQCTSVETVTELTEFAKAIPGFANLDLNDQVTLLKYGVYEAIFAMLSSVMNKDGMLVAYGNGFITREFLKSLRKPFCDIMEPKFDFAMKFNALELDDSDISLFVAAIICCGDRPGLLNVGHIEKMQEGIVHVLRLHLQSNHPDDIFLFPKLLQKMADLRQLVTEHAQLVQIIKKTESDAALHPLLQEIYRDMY
# [3] = target: T3, Peroxisome proliferator-activated receptor alpha (Homo sapiens) (UniProt Q07869); experiment: Agonist activity at Gal4-fused human PPARalpha LBD transfected in HEK293T cells assessed as maximal relative activation incubated for 14 to 16 hrs by dual-Glo luciferase assay relative to GW7647; format: cell-based; settings: time 14-16 hrs; how it was run: as §1
# T3 sequence (whole entry): T2 sequence (Q07869 whole entry)
# [4] = target: T4, Peroxisome proliferator-activated receptor gamma (Homo sapiens, UniProt P37231); experiment: Agonist activity at Gal4-fused human PPARgamma LBD transfected in HEK293T cells assessed as transcriptional activation incubated for 14 to 16 hrs by dual-Glo luciferase assay; format: cell-based
# T4 sequence (P37231 whole entry): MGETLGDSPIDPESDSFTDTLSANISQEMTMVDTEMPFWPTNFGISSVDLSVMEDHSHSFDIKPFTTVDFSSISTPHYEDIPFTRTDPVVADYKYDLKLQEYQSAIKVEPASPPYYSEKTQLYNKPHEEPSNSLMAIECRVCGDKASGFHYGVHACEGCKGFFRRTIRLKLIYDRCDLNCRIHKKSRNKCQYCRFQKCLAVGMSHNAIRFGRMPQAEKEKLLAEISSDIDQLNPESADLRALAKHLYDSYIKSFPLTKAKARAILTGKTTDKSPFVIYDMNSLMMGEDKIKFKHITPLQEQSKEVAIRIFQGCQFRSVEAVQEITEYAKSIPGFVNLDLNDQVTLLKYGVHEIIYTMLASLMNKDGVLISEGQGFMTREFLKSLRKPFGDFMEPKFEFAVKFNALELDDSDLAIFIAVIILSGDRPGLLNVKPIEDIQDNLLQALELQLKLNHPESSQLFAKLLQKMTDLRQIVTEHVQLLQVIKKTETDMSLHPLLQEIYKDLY
# [5] = target: T5, Peroxisome proliferator-activated receptor delta (Homo sapiens, UniProt Q03181); experiment: Agonist activity at Gal4-fused human PPARdelta LBD transfected in HEK293T cells assessed as transcriptional activation incubated for 14 to 16 hrs by dual-Glo luciferase assay; format: cell-based; how it was run: as §1
# T5 sequence (Q03181 whole entry): T1 sequence (whole entry)
# [6] = target: T3, Peroxisome proliferator-activated receptor alpha (Homo sapiens); experiment: Agonist activity at human Gal4-PPARalpha transfected in HEK293T cells assessed as increase in mCherry fluorescence at 10 nM incubated for 8 hrs followed by irradiation with 365 nm UV light for 3 mins by fluorescence microscopic analysis; format: cell-based
# How it was run: (§2)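 Live HEK293T cells carrying UAS-mCherry-NLS plus Gal4-PPARα-LBD were treated with compound in 0.1% DMSO. mCherry read (ex 585, em 610 nm) hourly from 8 to 24 h and at 36 h. At 8 h, isomers switched by 3 min illumination at 365 or 460 nm. cis state held by Cell DISCO. Fold intensity against DMSO. n = 3.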
# [7] = Photostability of compound assessed as photochemical switch by measuring trans-isoform at 50 uM incubated for 8 hrs followed by irradiation with 460 nm UV light for 3 mins by HPLC analysis; format: physicochemical
# [8] = target: T3, Peroxisome proliferator-activated receptor alpha (Homo sapiens); experiment: Agonist activity at human Gal4-PPARalpha transfected in HEK293T cells assessed as increase in mCherry fluorescence at 10 nM incubated for 40 hrs by fluorescence microscopic analysis; format: cell-based
# How it was run: (§3)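 HEK293T cells transfected separately with UAS-mCherry-NLS plus Gal4-PPARα-LBD, or […]-GFP plus Gal4-PPARδ-LBD. Cells pooled 5 h later and reseeded with compound in 0.1% DMSO. cis form preirradiated 3 min at 365 nm, then held with 75 ms 370 nm pulses every 15 s. Microscope images taken at 40 h. Integrated density set against 1 μM reference agonist. Duplicates, two independent runs.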
# [9] = target: T3, Peroxisome proliferator-activated receptor alpha (Homo sapiens); experiment: Agonist activity at human Gal4-PPARalpha transfected in HEK293T cells assessed as increase in mCherry fluorescence at 300 nM incubated for 40 hrs by fluorescence microscopic analysis; format: cell-based; settings: filed as agonist; how it was run: as §3
# [10] = target: T1, Peroxisome proliferator-activated receptor delta (Homo sapiens); experiment: Agonist activity at human Gal4-PPARdelta transfected in HEK293T cells assessed as increase in eGFP fluorescence at 300 nM incubated for 40 hrs by fluorescence microscopic analysis; format: cell-based; how it was run: as §3
# [11] = Photostability of compound assessed as photochemical switch by measuring cis-isoform at 50 uM incubated for 8 hrs followed by irradiation with 365 nm UV light for 3 mins by HPLC analysis; format: physicochemical
# [12] = target: T3, Peroxisome proliferator-activated receptor alpha (Homo sapiens); experiment: Agonist activity at human Gal4-PPARalpha transfected in HEK293T cells assessed as increase in mCherry fluorescence at 10 nM measured after 8 to 24 hrs by fluorescence microscopic analysis; format: cell-based; settings: filed as agonist, time 8-24 hrs; how it was run: as §2
# [13] = target: T3, Peroxisome proliferator-activated receptor alpha (Homo sapiens); experiment: Agonist activity at human Gal4-PPARalpha transfected in HEK293T cells assessed as increase in mCherry fluorescence at 10 nM incubated for 8 hrs followed by irradiation with 460 nm UV light for 3 mins by fluorescence based analysis; format: cell-based; settings: filed as agonist; how it was run: as §2
# [14] = Microsomal stability in Sprague-Dawley rat liver microsomes assessed as half life at 10 uM measured up to 60 mins in presence of NADPH regenerating system by HPLC-UV analysis; format: ADME, Microsome
# How it was run: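 Compound at 10 μM final, preincubated 5 min at 37 °C in 0.1 M phosphate pH 7.4 with NADPH-regenerating system. Reaction started with Sprague-Dawley rat liver microsomes and stopped with cold methanol at 0, 15, 30 and 60 min. Remaining compound measured by HPLC-UV at 254/280 nm against external calibration. Controls run without NADPH and with heat-inactivated microsomes. Half-life from log-linear fit. Three independent runs.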
max activation [1] [%],EC50 [2] [nM],max activation [3] [%],EC50 [4] [nM],EC50 [5] [nM],max activation ([1]; filed as agonist) [%],max activation ([3]; filed as agonist) [%],other results,Compound
39,790,26,3200,8000,–,–,–,CC(C)(Oc1ccc(CCOc2ccc(/N=N/c3ccc(Cl)cc3)cc2)cc1)C(=O)O
–,3700,–,–,2800,40,40,–,CC(C)(Oc1ccc(COc2ccc(/N=N/c3ccccc3)cc2)cc1)C(=O)O
–,40,–,920,350,44,45,–,CC(C)(Oc1ccc(CCOc2ccc(/N=N\c3ccccc3)cc2Cl)cc1)C(=O)O
37,71,–,–,310,–,42,–,CC(C)(Oc1ccc(CCOc2ccc(/N=N\c3ccccc3)cc2C(F)(F)F)cc1)C(=O)O
–,36,34,2300,120,47,–,–,Cc1ccc(/N=N/c2ccc(OCCc3ccc(OC(C)(C)C(=O)O)cc3)c(C)c2)cc1
–,240,–,–,3000,41,43,Activity [6]: inactive; Stability [7]: Stable; Activity [8]: inactive; Activity [9]: Active; Activity [10]: inactive,Cc1cc(/N=N\c2ccccc2)ccc1OCCc1ccc(OC(C)(C)C(=O)O)cc1
35,290,–,–,380,–,41,Stability [7]: Stable,Cc1ccc(/N=N\c2ccc(OCCc3ccc(OC(C)(C)C(=O)O)cc3)c(Cl)c2)cc1
28,1100,24,> 10000,8100,–,–,–,CC(C)(Oc1ccc(CCOc2ccc(/N=N\c3ccc(Cl)cc3)cc2)cc1)C(=O)O
–,29,–,820,240,46,49,–,CC(C)(Oc1ccc(CCOc2ccc(/N=N/c3ccccc3)cc2Cl)cc1)C(=O)O
22,280,19,–,3400,–,–,–,CC(C)c1ccc(/N=N\c2ccc(OCCc3ccc(OC(C)(C)C(=O)O)cc3)cc2)cc1
–,1090,31,2670,2200,61,–,–,CC(C)(Oc1ccc(CCOc2ccc(/N=N/c3ccccc3)cc2)cc1)C(=O)O
26,3500,28,–,4100,–,–,–,CC(C)(Oc1ccc(COc2ccc(/N=N\c3ccccc3)cc2)cc1)C(=O)O
34,800,29,6000,6000,–,–,–,CC(C)(Oc1ccc(CCOc2ccc(/N=N\c3ccccc3)cc2)cc1)C(=O)O
–,190,–,1300,410,40,41,–,Cc1ccc(/N=N\c2ccc(OCCc3ccc(OC(C)(C)C(=O)O)cc3)c(C(F)(F)F)c2)cc1
–,70,–,1200,113,43,87,–,Cc1ccc(/N=N/c2ccc(OCCc3ccc(OC(C)(C)C(=O)O)cc3)c(C(F)(F)F)c2)cc1
31,1100,22,> 10000,3800,–,–,–,Cc1ccc(/N=N\c2ccc(OCCc3ccc(OC(C)(C)C(=O)O)cc3)cc2)cc1
–,9,–,–,140,45,46,–,CC(C)(Oc1ccc(CCOc2ccc(/N=N/c3ccccc3)cc2C(F)(F)F)cc1)C(=O)O
–,40,–,–,120,65,76,Stability [11]: Stable,Cc1ccc(/N=N/c2ccc(OCCc3ccc(OC(C)(C)C(=O)O)cc3)c(Cl)c2)cc1
–,470,25,–,1770,40,–,–,CC(C)c1ccc(/N=N/c2ccc(OCCc3ccc(OC(C)(C)C(=O)O)cc3)cc2)cc1
32,640,26,1200,800,–,–,–,Cc1ccc(/N=N\c2ccc(OCCc3ccc(OC(C)(C)C(=O)O)cc3)c(C)c2)cc1
–,7,38,–,540,45,–,Activity [12]: Active; Activity ([8]; filed as agonist): Active; Activity [13]: Active; half-life at 10 µM [14]: 1.72 h; Activity [9]: Active; Stability [11]: Stable; Activity [10]: inactive,Cc1cc(/N=N/c2ccccc2)ccc1OCCc1ccc(OC(C)(C)C(=O)O)cc1
